# Published values collected from several papers.
# Lines come from different studies, so protocols differ.
# Cell line: PC-3
# Read-out: cell growth or viability
SMILES,assay,conditions,quantity,result
Cc1c(Cc2ccccc2)c(=O)oc2c(C)c(OCC(=O)NN=Cc3ccc([N+](=O)[O-])cc3)ccc12,MTT,31.25 µg/mL,viability,31.3%
COc1ccc(-c2cc(-c3ccc(Br)cc3)c3c(=O)n(C)c(=O)n(C)c3n2)cc1,MTT,48 h,IC50,8.58 µM
CCCOc1ccc2c(C)c(CC)c(=O)oc2c1C,MTT,125 µg/mL,viability,56.8%
Cc1ccc(-c2cc(-c3ccc(N(C)C)cc3)c3c(=O)[nH]c(=O)[nH]c3n2)cc1,MTT,48 h,IC50,17.4 µM
CCc1c(C)c2ccc(OCC(=O)NN=Cc3ccc([N+](=O)[O-])cc3)cc2oc1=O,MTT,31.25 µg/mL,viability,22.2%
COc1ccc(-c2cc(-c3ccc(N(C)C)cc3)c3c(=O)n(C)c(=O)n(C)c3n2)cc1,MTT,48 h,IC50,5.18 µM
C=CCOc1ccc2c(C)c(CC)c(=O)oc2c1C,MTT,125 µg/mL,viability,95.8%
CCCOc1nc(-c2cccc(O)c2)cc(-c2cc3cc(OC)ccc3nc2N2CCOCC2)c1C#N,MTT,72 h,IC50,0.0639 µM
O=C(O)c1ccccc1Nc1cccc(C(F)(F)F)c1,SRB,48 h,GI50,> 30 µM
COc1cc2ncnc(Nc3ccc4c(c3)/C(=C/c3ccccc3)C(=O)N4C)c2cc1OC,MTT,,IC50,37.9 µM
Cc1c(Cc2ccccc2)c(=O)oc2c(C)c(OCC(=O)NN=Cc3ccccc3)ccc12,MTT,62.5 µg/mL,viability,26.3%
COc1ccc(-c2cc(-c3ccc(Cl)cc3)c3c(=O)n(C)c(=O)n(C)c3n2)cc1,MTT,48 h,IC50,13.5 µM
Cc1nc(NC(=O)N2CCC[C@H]2C(N)=O)sc1-c1ccnc(C(C)(C)C(F)(F)F)c1,MTT,,IC50,47.7 µM
Cc1nc2ccc(CN(C)c3ccc(C(=O)N[C@@H](CCC(=O)O)C(=O)O)s3)cc2c(=O)[nH]1,MTT,48 h,IC50,3.09 µM
CCc1c(C)c2ccc(OCC(=O)NNC(=S)Nc3ccccc3)c(C)c2oc1=O,MTT,1000 µg/mL,viability,2.47%
O=C(O)c1cccnc1Nc1cccc(C(F)(F)F)c1,SRB,48 h,GI50,> 30 µM
COc1cc2ncnc(Nc3ccc4c(c3)/C(=C/c3ccccc3)C(=O)N4)c2cc1OC,MTT,,IC50,4.17 µM
COc1ccc(-c2cc(-c3cccc(Br)c3)c3c(=O)n(C)c(=O)n(C)c3n2)cc1,MTT,48 h,IC50,18.4 µM
Cc1nc(Nc2ccc3c(c2)/C(=C/c2ccccc2)C(=O)N3Cc2ccccc2)c2ccccc2n1,MTT,,IC50,> 50 µM
COc1ccc(-c2cc(-c3cccc(Br)c3)c3c(=O)[nH]c(=O)[nH]c3n2)cc1,MTT,48 h,IC50,18.5 µM
Cc1c(Cc2ccccc2)c(=O)oc2c(C)c(OCC(=O)NN=Cc3ccc(Cl)cc3)ccc12,MTT,1000 µg/mL,viability,2.23%
COc1cc2ncnc(N(C)c3ccc4c(c3)/C(=C/c3ccccc3)C(=O)N4C)c2cc1OC (mixture of isomers),MTT,,IC50,39.2 µM
Cc1ccc(-c2cc(-c3ccc(N(C)C)cc3)c3c(=O)n(C)c(=O)n(C)c3n2)cc1,MTT,48 h,IC50,21.5 µM
CCc1c(C)c2ccc(OCc3nnc(S)n3N)c(C)c2oc1=O,MTT,500 µg/mL,viability,3.08%
Cc1nc(Nc2ccc3c(c2)/C(=C/c2ccccc2C)C(=O)N3C)c2ccccc2n1,MTT,,IC50,15.9 µM
